# Results published in ChEMBL document CHEMBL5303300, “EUbOPEN Chemogenomics Library - Multiplex” (2023).
# Several values for one entry are separate records, joined by “and”; a condition that tells them apart may be missing. Equal values may be shown once.
# Tested on: Fibroblast
# Assay: Multiplex assay against human fibroblast
# Format: toxicity, cell-based
# Details: number of replicates 2
# Outline: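 Per cents of healthy-nucleus cells form the tubulin, mitochondrial-mass and membrane-permeability phenotype values. Live cells were stained at seeding with Hoechst33342, BioTracker Green Microtubule Cytoskeleton Dye, MitoTracker Red and Annexin V Alexa Fluor 680. After compound addition they were imaged on a CQ1 microscope at 37°C and 5% CO2, and CellPathfinder machine-learning gating split them into Hoechst high-intensity objects or normal cells, normal cells into healthy, pyknosed or fragmented nuclei, and pyknosed cells into mitotic or apoptotic.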
# [1] = 12 h, 1 µM, compound concentration 1 uM
# [2] = 12 h, 10 µM, compound concentration 10 uM
# [3] = 24 h, 1 µM, compound concentration 1 uM
# [4] = 24 h, 10 µM, compound concentration 10 uM
# [5] = 48 h, 1 µM, compound concentration 1 uM
# [6] = 48 h, 10 µM, compound concentration 10 uM
structure (smiles),measurement,setting,value
CS(=O)(=O)c1ccc(C(=O)Nc2cc(F)c(F)c(COc3cc(F)c(Br)cc3CN3CC[C@H](O)C3)c2)c(Cl)c1.O=CO,Population Apoptotic (%),[1],25% and 38%
same,Population Healthy Nuclei (%),[1],55%
same,Population Hoechst High Intensity Objects (%),[1],0%
same,Population Mitotic Cells (%),[1],75% and 61%
same,Population Normal (%),[1],100%
same,Total Cell Count,[1],220 and 267
same,Population Apoptotic (%),[2],80% and 55%
same,Population Healthy Nuclei (%),[2],29%
same,Population Hoechst High Intensity Objects (%),[2],0%
same,Population Mitotic Cells (%),[2],20% and 44%
same,Population Normal (%),[2],100% and 99%
same,Total Cell Count,[2],162 and 357
same,Population Apoptotic (%),[3],54% and 55%
same,Population Healthy Nuclei (%),[3],64% and 54%
same,Population Hoechst High Intensity Objects (%),[3],0%
same,Population Mitotic Cells (%),[3],45% and 44%
same,Population Normal (%),[3],99%
same,Total Cell Count,[3],246 and 309
same,Population Apoptotic (%),[4],94% and 79%
same,Population Healthy Nuclei (%),[4],35% and 27%
same,Population Hoechst High Intensity Objects (%),[4],0%
same,Population Mitotic Cells (%),[4],5%
same,Population Normal (%),[4],100% and 99%
same,Total Cell Count,[4],154 and 339
same,Population Apoptotic (%),[5],73% and 71%
same,Population Healthy Nuclei (%),[5],61% and 60%
same,Population Hoechst High Intensity Objects (%),[5],0%
same,Population Mitotic Cells (%),[5],26%
same,Population Normal (%),[5],99%
same,Total Cell Count,[5],294 and 351
same,Population Apoptotic (%),[6],93% and 91%
same,Population Healthy Nuclei (%),[6],25% and 19%
same,Population Hoechst High Intensity Objects (%),[6],0%
same,Population Mitotic Cells (%),[6],6% and 8%
same,Population Normal (%),[6],99%
same,Total Cell Count,[6],147 and 311
